Measurements as given in ChEMBL document CHEMBL1150956, “Antitubercular natural products: berberine from the roots of commercial Hydrastis canadensis powder. Isolation of inactive 8-oxotetrahydrothalifendine, canadine, beta-hydrastine, and two new quinic acid esters, hycandinic acid esters-1 and -2” (1998).

Tested on: Mycobacterium tuberculosis
Assay: Antimicrobial activity against recombinant Mycobacterium bovis BCG expressing pMV361 lux after 5 days by luciferase assay
Type: functional
Conditions: variant bovis BCG, 120 h
Method in brief: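 rBCG (pMV361 lux) in Middlebrook 7H9 broth at about 5e5 cfu/mL final inoculum. Compounds were tested at 0.1–50 µg/mL and at higher levels, with no-drug 1% DMSO growth controls. Tubes were incubated at 36 °C in ambient air. A 100 µL aliquot received 100 µL of 1 mM luciferin, and RLU were read at day 0 (within 30 min) and day 5. Inhibition was scored as a drop in luminescence.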

COc1c(O)ccc2c1C(=O)N1CCc3cc4c(cc3C1C2)OCO4 (stereo not given) showed an MIC of over 50 µg/mL.
With COc1c(OC(C)=O)ccc2c1C(=O)N1CCc3cc4c(cc3C1C2)OCO4 (stereo not given) the MIC was over 50 µg/mL.
In the case of COc1ccc2c(c1OC)C(=O)N1CCc3cc4c(cc3C1C2)OCO4 (stereo not given), the MIC is reported as over 50 µg/mL.
Compound COc1ccc2cc3[n+](cc2c1OC)CCc1cc2c(cc1-3)OCO2.[Cl-] [BERBERINE CHLORIDE] has an MIC of 200 µg/mL.
For COc1ccc2c(c1OC)CN1CCc3cc4c(cc3[C@@H]1C2)OCO4 [CANADINE], the MIC was over 50 µg/mL.
